Source: ChEMBL document CHEMBL3860061, “A Novel Parkinson's Disease Drug Candidate with Potent Anti-neuroinflammatory Effects through the Src Signaling Pathway” (J Med Chem, 2016)
Calls of active or inactive are those of the source. The rule behind the calls is not given here.

Assays:
[1] = molecular target: Proto-oncogene tyrosine-protein kinase Src (Mus musculus) (UniProt P05480); assay: Inhibition of Src signaling pathway in mouse BV2 cells assessed as suppression of LPS-induced NO release at […] preincubated for 1 hr followed by LPS addition measured after 24 hrs relative to control by Griess assay; assay type: cell-based; settings: BV-2
[2] = molecular target: Proto-oncogene tyrosine-protein kinase Src (Mus musculus, UniProt P05480); assay: Inhibition of Src in mouse BV2 cells assessed as suppression of LPS-induced NO release preincubated for 1 hr followed by LPS addition measured after 24 hrs by Griess assay; assay type: cell-based, BV-2
Outline: (§1)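 BV-2 cells in DMEM/10% FBS, plated at 5×10^3 per well. After 24 h, treated at 100, 50, 10, 5, 1 and 0.1 µM; 1 h later LPS 300 ng/mL added. After another 24 h, nitrite in the medium measured by Griess assay.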

[3] = molecular target: Proto-oncogene tyrosine-protein kinase Src (Rattus norvegicus) (UniProt Q9WUD9); assay: Inhibition of SRC in Sprague-Dawley rat primary mixed mesecephalic neuron/glial cells assessed as protection against LPS-induced dopaminergic neuro-toxicity by measuring TH expression at 10 uM preincubated for 1 hr followed by LPS challenge measured after 7 days by Western blot analysis
Outline: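 Mixed mesencephalic neuron/glia cultures from E14 Sprague-Dawley rats, used at 7 days. Agent at 10 µM added 1 h before LPS 100 ng/mL; TH measured by Western blot after 7 days, n = 4.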

[4] = Drug uptake in ICR mouse plasma at 50 mg/kg, ig after 5 mins by LC/MS/MS analysis; assay type: ADME, organism-based; settings: in vivo, po
[5] = molecular target: Proto-oncogene tyrosine-protein kinase Src (Rattus norvegicus) (UniProt Q9WUD9); assay: Inhibition of Src in Sprague-Dawley rat primary mixed mesecephalic neuron/glial cells assessed as suppression of LPS-induced TNFalpha expression at 10 uM preincubated for 1 hr followed by LPS challenge measured after 5 hrs by ELISA
Outline: (§2)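 Mixed mesencephalic neuron/glia cultures from E14 Sprague-Dawley rats, used at 7 days. Agent at 10 µM added 1 h before LPS 100 ng/mL; IL-1β and TNF-α in medium measured by ELISA after 5 h, n = 6.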

[6] = molecular target: Proto-oncogene tyrosine-protein kinase Src (Rattus norvegicus) (UniProt Q9WUD9); assay: Inhibition of Src in Sprague-Dawley rat primary mixed mesecephalic neuron/glial cells assessed as suppression of LPS-induced IL-1beta expression at 10 uM preincubated for 1 hr followed by LPS challenge measured after 5 hrs by ELISA; outline: as §2
[7] = molecular target: Proto-oncogene tyrosine-protein kinase Src (Rattus norvegicus) (UniProt Q9WUD9); assay: Inhibition of Src in Sprague-Dawley rat primary mixed mesecephalic neuron/glial cells assessed as suppression of LPS-induced microglia activation by measuring Iba-1 expression at 10 uM preincubated for 1 hr followed by LPS challenge measured after 24 hrs
[8] = molecular target: Proto-oncogene tyrosine-protein kinase Src (Mus musculus) (UniProt P05480); assay: Inhibition of Src signaling pathway in mouse BV2 cells assessed as suppression of LPS-induced NO release at 0.1 to 100 uM preincubated for 1 hr followed by LPS addition measured after 24 hrs relative to control by Griess assay; assay type: cell-based; settings: BV-2; outline: as §1
[9] = Cmax in ICR mouse blood at 50 mg/kg, ig up to 8 hrs by LC/MS/MS analysis; assay type: ADME, organism-based; parameters: dose 50 mg/kg, route […]; settings: po
Outline: (§3)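 Male ICR mice (22–25 g), fasted 16 h, single intragastric dose of 50 mg/kg. Blood and brain sampled at 5, 15, 30 min and 1, 2, 4, 8 h after decapitation. Plasma spun 4000 rpm 5 min; brain homogenised in saline and spun. Extracts run by LC/MS/MS on C18 columns at 30 °C, isocratic 70% acetonitrile (1% TFA)/30% water, 0.2 mL/min. Mean ± SD, n = 6.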

[10] = AUC (0 to infinity) in ICR mouse blood at 50 mg/kg, ig up to 8 hrs by LC/MS/MS analysis; assay type: ADME, organism-based; parameters: dose 50 mg/kg, route […], time infinity; settings: in vivo, po; outline: as §3
[11] = AUC (0 to infinity) in ICR mouse brain at 50 mg/kg, ig up to 8 hrs by LC/MS/MS analysis; assay type: ADME, organism-based; parameters: dose 50 mg/kg, route […], time infinity; settings: in vivo, po, BLD = below limit of detection; outline: as §3
[12] = Half life in ICR mouse blood at 50 mg/kg, ig up to 8 hrs by LC/MS/MS analysis; assay type: ADME, organism-based; settings: po; outline: as §3
[13] = Cmax in ICR mouse brain at 50 mg/kg, ig up to 8 hrs by LC/MS/MS analysis; assay type: ADME, organism-based; parameters: dose 50 mg/kg, route […]; settings: in vivo, po, BLD = below limit of detection; outline: as §3
[14] = Toxicity in ICR mouse assessed as mortality administered through oral gavage; assay type: organism-based; settings: in vivo
Mus musculus [15] = assay: Nephrotoxicity in ICR mouse at 1000 mg/kg administered through oral gavage for 14 consecutive days; assay type: toxicity, organism-based; settings: in vivo
Outline: (§4)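 Mice dosed by oral gavage at 250, 500 and 1000 mg/kg for 14 consecutive days. General condition monitored throughout; liver and kidney clinical chemistry assessed.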

[16] = molecular target: Voltage-gated inwardly rectifying potassium channel KCNH2 (Homo sapiens, UniProt Q12809); assay: Inhibition of human ERG by whole cell voltage clamp assay
Outline: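 Whole-cell voltage clamp. Internal solution: KCl 130 mM, MgCl2 1 mM, EGTA 5 mM, ATP-Mg 5 mM, HEPES 10 mM, pH 7.2. Bath: NaCl 137, CaCl2 1.8, KCl 4, MgCl2 1, glucose 5, HEPES 10 mM, pH 7.4. From a holding potential of −70 mV, 2-s steps to 50 mV in 10 mV increments every 15 s; tail current recorded on a 2-s step from +50 to −40 mV.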

Mus musculus [17] = assay: Hepatotoxicity in ICR mouse at 1000 mg/kg administered through oral gavage for 14 consecutive days; assay type: toxicity, organism-based; settings: in vivo; outline: as §4

Proto-oncogene tyrosine-protein kinase Src, sequence (P05480 2-535 limits assumed): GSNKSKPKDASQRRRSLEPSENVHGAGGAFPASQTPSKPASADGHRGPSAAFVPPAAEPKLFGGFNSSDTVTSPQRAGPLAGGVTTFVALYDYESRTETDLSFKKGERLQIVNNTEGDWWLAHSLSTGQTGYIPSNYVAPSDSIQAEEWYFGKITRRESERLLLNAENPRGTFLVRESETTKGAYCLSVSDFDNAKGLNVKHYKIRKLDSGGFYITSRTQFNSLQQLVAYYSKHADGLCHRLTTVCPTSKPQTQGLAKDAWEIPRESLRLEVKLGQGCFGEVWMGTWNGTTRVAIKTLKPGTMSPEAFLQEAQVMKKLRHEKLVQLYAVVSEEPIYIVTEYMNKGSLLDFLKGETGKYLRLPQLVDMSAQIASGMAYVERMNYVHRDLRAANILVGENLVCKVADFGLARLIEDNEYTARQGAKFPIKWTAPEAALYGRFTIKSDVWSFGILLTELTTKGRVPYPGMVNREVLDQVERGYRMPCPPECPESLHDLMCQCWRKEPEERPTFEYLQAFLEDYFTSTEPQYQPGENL
Proto-oncogene tyrosine-protein kinase Src (Mus musculus), sequence (P05480 2-535 limits assumed): as above
Proto-oncogene tyrosine-protein kinase Src (Rattus norvegicus), sequence (Q9WUD9 2-536 limits assumed): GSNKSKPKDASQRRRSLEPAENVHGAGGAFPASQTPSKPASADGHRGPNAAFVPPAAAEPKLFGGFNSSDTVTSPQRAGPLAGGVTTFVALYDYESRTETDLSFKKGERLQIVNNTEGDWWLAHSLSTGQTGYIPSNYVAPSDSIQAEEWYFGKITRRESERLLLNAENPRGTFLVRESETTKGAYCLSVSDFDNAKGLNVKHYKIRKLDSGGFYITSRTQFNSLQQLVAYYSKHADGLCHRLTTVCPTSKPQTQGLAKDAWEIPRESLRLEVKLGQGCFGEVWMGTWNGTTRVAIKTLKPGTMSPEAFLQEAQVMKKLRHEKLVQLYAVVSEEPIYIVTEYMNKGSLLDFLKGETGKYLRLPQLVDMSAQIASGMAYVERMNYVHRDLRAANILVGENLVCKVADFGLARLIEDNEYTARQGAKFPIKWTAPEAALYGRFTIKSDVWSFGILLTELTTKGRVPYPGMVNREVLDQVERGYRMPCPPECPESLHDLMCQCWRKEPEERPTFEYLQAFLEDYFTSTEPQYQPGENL
Voltage-gated inwardly rectifying potassium channel KCNH2, sequence (Q12809 whole entry): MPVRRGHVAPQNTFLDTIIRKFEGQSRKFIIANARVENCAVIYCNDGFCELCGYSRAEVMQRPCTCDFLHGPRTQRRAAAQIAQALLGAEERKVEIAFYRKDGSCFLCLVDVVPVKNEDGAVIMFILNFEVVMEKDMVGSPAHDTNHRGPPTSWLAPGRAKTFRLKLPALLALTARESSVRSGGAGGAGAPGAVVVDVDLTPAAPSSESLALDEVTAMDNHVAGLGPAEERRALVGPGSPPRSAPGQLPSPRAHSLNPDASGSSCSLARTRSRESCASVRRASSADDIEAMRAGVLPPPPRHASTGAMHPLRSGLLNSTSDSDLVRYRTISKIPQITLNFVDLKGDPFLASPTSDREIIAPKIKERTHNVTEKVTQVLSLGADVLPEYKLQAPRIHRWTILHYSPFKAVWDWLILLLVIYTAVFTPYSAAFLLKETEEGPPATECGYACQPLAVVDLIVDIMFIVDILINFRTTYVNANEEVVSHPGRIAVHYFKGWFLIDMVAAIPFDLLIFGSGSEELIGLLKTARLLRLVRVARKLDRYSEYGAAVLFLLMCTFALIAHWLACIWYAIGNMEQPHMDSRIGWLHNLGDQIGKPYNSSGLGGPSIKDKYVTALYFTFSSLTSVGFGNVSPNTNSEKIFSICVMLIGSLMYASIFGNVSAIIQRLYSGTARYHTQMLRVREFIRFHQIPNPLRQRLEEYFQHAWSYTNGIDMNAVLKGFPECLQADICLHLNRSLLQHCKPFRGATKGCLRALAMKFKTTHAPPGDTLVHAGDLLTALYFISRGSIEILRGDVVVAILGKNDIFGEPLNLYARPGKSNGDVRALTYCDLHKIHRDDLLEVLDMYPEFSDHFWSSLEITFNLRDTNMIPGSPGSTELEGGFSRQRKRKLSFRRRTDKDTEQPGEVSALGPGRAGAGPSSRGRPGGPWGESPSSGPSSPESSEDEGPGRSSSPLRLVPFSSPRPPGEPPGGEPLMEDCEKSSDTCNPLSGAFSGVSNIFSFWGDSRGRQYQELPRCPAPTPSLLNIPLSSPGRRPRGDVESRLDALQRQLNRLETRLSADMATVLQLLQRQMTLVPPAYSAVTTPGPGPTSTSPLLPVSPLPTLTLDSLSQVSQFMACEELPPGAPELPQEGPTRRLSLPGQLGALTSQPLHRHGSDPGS

SMILES	IC50 [2]	also measured
CC(C)CC(=O)c1c(O)cc(O)cc1OC[C@H](O)CNC(C)C	–	inhibition [1]: < 50%
CC(=O)c1c(O)cc(O)cc1O [2,4,6-TRIHYDROXYACETOPHENONE]	195 µM	–
CC(C)CC(=O)c1c(O)cc(O)cc1OC[C@@H](O)CNC(C)C	–	inhibition [1]: < 50%
COc1cc(OC)c(C(=O)CC(C)C)c(OC)c1	11.1 µM	–
COc1cc(OC)c(CNC(C)C)c(OC)c1	–	inhibition [1]: < 50%
CC(C)CC(=O)c1c(O)cc(O)cc1OCC(O)CNC(C)(C)C (stereo not given)	21.7 µM	–
COc1ccc(C(=O)CC(C)C)c(OC[C@H](O)CNC(C)C)c1	40.9 µM	–
COc1cc(OC)c(CNCC(=O)O)c(OC)c1	–	inhibition [1]: < 50%
COc1cc(OC)c(C(=O)CC(C)C)c(OCC(O)CNC(C)(C)C)c1 (stereo not given)	75 µM	–
COc1cc(OC)c(C(=O)CN2CCN(C)CC2)c(OC)c1	95.3 µM	–
COc1cc(OC)c(CN[C@@H](Cc2cnc[nH]2)C(=O)O)c(OC)c1	–	inhibition [1]: < 50%
O=C(CCCN1CCN(c2cccc(Cl)c2)CC1)c1c(O)cc(O)cc1O	–	inhibition [1]: < 50%
COc1cc(OC)c(C(=O)CC(C)C)c(OC[C@H](O)CNC(C)C)c1	41.3 µM	–
COc1cc(OC)c(CN[C@@H](Cc2ccccc2)C(=O)O)c(OC)c1	–	inhibition [1]: < 50%
COc1cc(OC)c(C(=O)CN2CCOCC2)c(OC)c1	32.4 µM	–
COc1ccc(C(=O)CC(C)C)c(OCC(O)CNC(C)(C)C)c1 (stereo not given)	138 µM	–

SMILES	IC50 [2]	also measured
COc1cc(OC)c(CN[C@@H](C)C(=O)O)c(OC)c1	39.1 µM	–
CC(C)NC(=O)c1c(O)cc(O)cc1O	92.6 µM	–
COc1cc(OC)c(C(=O)CC(C)C)c(OC[C@H](O)CNC(C)(C)C)c1	–	inhibition [1]: < 50%
CC(C)CC(=O)c1c(O)cc(O)cc1OCc1c(-c2ccccc2)no[n+]1[O-]	8.5 µM	inhibition [3]: Active; Drug uptake [4]: Active; inhibition [5]: Active; inhibition [6]: Active; inhibition [7]: Active
O=C(CCCN1CCCCC1)c1c(O)cc(O)cc1O	182 µM	–
CCCCC(=O)c1c(O)cc(O)cc1O	11.2 µM	–
CC(C)CC(=O)c1c(O)cc(O)cc1OCC(O)CNC(C)C (stereo not given)	74 µM	–
COc1cc(OC)c(CN[C@@H](CC(=O)O)C(=O)O)c(OC)c1	14.4 µM	inhibition [8]: Active
COc1ccc(C(=O)CC(C)C)c(OCC(O)CNC(C)C)c1 (stereo not given)	–	inhibition [1]: < 50%
COc1cc(OC)c(CN[C@@H](CCC(=O)O)C(=O)O)c(OC)c1	8.4 µM	inhibition [3]: Active; inhibition [8]: Active; Cmax [9]: 1640 ng/mL; AUC [10]: 3195.1 µg·L·h; Drug uptake [4]: Active; inhibition [5]: Active; AUC [11]: Bld; inhibition [6]: Active; inhibition [7]: Active; half-life [12]: 1.1 h; Cmax [13]: Bld
COc1cc(OC)c(C(=O)CC(C)C)c(OCC(O)CNC(C)C)c1 (stereo not given)	84.8 µM	–
COc1cc(O)cc(O)c1C(=O)CC(C)C	5.8 µM	inhibition [3]: Active; Drug uptake [4]: Active; LD50 [14]: 2000 mg/kg; inhibition [5]: Active; inhibition [6]: Active; inhibition [7]: Active; Activity (Mus musculus [15]): Toxic; inhibition (INH) [16]: Active; Activity (Mus musculus [17]): Toxic
COc1cc(OC)c(C(=O)CN2CCCCC2)c(OC)c1	24.9 µM	–
CC(C)CC(=O)c1ccc(O)cc1	90.7 µM	–
COc1cc(O)c(C(=O)CC(C)C)c(OC)c1	51.5 µM	–

Continued, in another order:

IC50 [2]	SMILES	also measured
37.1 µM	CCCCNC(=O)c1c(O)cc(O)cc1O	–
24.1 µM	CC(C)CC(=O)c1c(O)cc(O)cc1OC[C@@H](O)CNC(C)(C)C	–
50.6 to 50.7 µM	CC(C)CC(=O)c1c(O)cc(O)cc1O	–
22.7 µM	CCN1CCN(CC(=O)c2c(OC)cc(OC)cc2OC)CC1	–
138 µM	COc1cc(OC)c(C(=O)CC(C)C)c(OC[C@@H](O)CNC(C)C)c1	–
37.3 µM	CC(C)CC(=O)c1c(O)cc(O)cc1OC[C@H](O)CNC(C)(C)C	–
2.2 µM	COc1cc(/C=C/C(=O)CC(=O)/C=C/c2ccc(O)c(OC)c2)ccc1O [CURCUMIN]	–
53.8 µM	COc1ccc(C(=O)CC(C)C)c(OC[C@@H](O)CNC(C)(C)C)c1	–
54.8 µM	CN(CCCC(=O)c1c(O)cc(O)cc1O)C1CCCCC1	–
25.6 µM	COc1ccc(C(=O)CC(C)C)c(OC[C@@H](O)CNC(C)C)c1	–
28.2 µM	COc1ccc(C(=O)CC(C)C)c(OC[C@H](O)CNC(C)(C)C)c1	–
113 µM	COc1ccc(C(=O)CC(C)C)c(O)c1	–
11.2 µM	COc1cc(OC)c(C(=O)CC(C)C)c(OC[C@@H](O)CNC(C)(C)C)c1	–
